Key:
Type in all cases: functional
Parameters in all cases: scale not given: the % may be the effect or the level left
Rattus norvegicus [1] = assay: Antiinflammatory activity in Wistar albino rat assessed as reduction in carrageenan-induced paw edema at 50 mg/kg, po administered 30 mins prior to carrageenan challenge measured after 2 hrs by plethysmometer
Summary of the method: (§1)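 Rats housed under standard light and temperature with free food and water; food withdrawn 12 h before and during testing; six rats per group, control given tween 80. Oral dosing 30 min before subplantar injection of 0.1 mL 1% w/v carrageenan in normal saline into left hind paw. Paw volume read by plethysmometer at baseline and 1, 2, 3, 4 h; %AI = (Vc−Vt)/Vc×100.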

Rattus norvegicus [2] = assay: Antiinflammatory activity in Wistar albino rat assessed as reduction in carrageenan-induced paw edema at 50 mg/kg, po administered 30 mins prior to carrageenan challenge measured after 4 hrs by plethysmometer; summary of the method: as §1
Rattus norvegicus [3] = assay: Antiinflammatory activity in Wistar albino rat assessed as reduction in carrageenan-induced paw edema at 50 mg/kg, po administered 30 mins prior to carrageenan challenge measured after 3 hrs by plethysmometer; summary of the method: as §1
Rattus norvegicus [4] = assay: Antiinflammatory activity in Wistar albino rat assessed as reduction in carrageenan-induced paw edema at 50 mg/kg, po administered 30 mins prior to carrageenan challenge measured after 1 hr by plethysmometer; summary of the method: as §1
Rattus norvegicus [5] = assay: Antiinflammatory activity in Wistar albino rat assessed as reduction in carrageenan-induced paw edema at 10 mg/kg, po administered 30 mins prior to carrageenan challenge measured after 1 hr by plethysmometer; summary of the method: as §1
Rattus norvegicus [6] = assay: Antiinflammatory activity in Wistar albino rat assessed as reduction in carrageenan-induced paw edema at 10 mg/kg, po administered 30 mins prior to carrageenan challenge measured after 2 hrs by plethysmometer; summary of the method: as §1
Rattus norvegicus [7] = assay: Antiinflammatory activity in Wistar albino rat assessed as reduction in carrageenan-induced paw edema at 10 mg/kg, po administered 30 mins prior to carrageenan challenge measured after 4 hrs by plethysmometer; summary of the method: as §1
Rattus norvegicus [8] = assay: Antiinflammatory activity in Wistar albino rat assessed as reduction in carrageenan-induced paw edema at 10 mg/kg, po administered 30 mins prior to carrageenan challenge measured after 3 hrs by plethysmometer; summary of the method: as §1

SMILES	Activity (Rattus norvegicus [1]) [%]	Activity (Rattus norvegicus [2]) [%]	Activity (Rattus norvegicus [3]) [%]	Activity (Rattus norvegicus [4]) [%]	Activity (Rattus norvegicus [5]) [%]	Activity (Rattus norvegicus [6]) [%]	Activity (Rattus norvegicus [7]) [%]	Activity (Rattus norvegicus [8]) [%]
Cc1cc(C)nc(-n2nc(C(F)(F)F)cc2C(F)(F)F)n1	46	44	57	34				
Cc1cc(C)nc(-n2nc(C(F)(F)F)cc2-c2ccccc2)n1	43	51	62	33				
Cc1cc(C)nc(-n2nc(-c3ccc(Cl)cc3)cc2C(F)(F)F)n1	54	53	58	35				
Cc1cc(C)nc(-n2nc(-c3ccc(F)cc3)cc2C(F)(F)F)n1	38	49	55	26				
Cc1cc(C)nc(-n2nc(-c3ccccc3)cc2C(F)(F)F)n1	20	56	59	4.3				
Cc1cc(C)nc(-n2nc(-c3cccs3)cc2C(F)(F)F)n1	18	37	47	8.6				
COc1ccc(-c2cc(C(F)(F)F)nn2-c2nc(C)cc(C)n2)cc1	59	61	72	56				
Cc1cc(C)nc(N2N=C(C(F)(F)F)C[C@@]2(O)C(F)(F)F)n1	44	23	49	42				
Cc1cc(C)nc(N2N=C(c3ccccc3)C[C@@]2(O)C(F)(F)F)n1	47	45	50	44				
Cc1ccc(C2=NN(c3nc(C)cc(C)n3)[C@](O)(C(F)(F)F)C2)cc1	35	50	54	32				
Cc1cc(C)nc(N2N=C(c3ccc(F)cc3)C[C@@]2(O)C(F)(F)F)n1	51	38	54	49				
Cc1cc(C)nc(N2N=C(c3ccc(Cl)cc3)C[C@@]2(O)C(F)(F)F)n1	50	45	59	5.7				
Cc1ccc(-c2cc(C(F)(F)F)nn2-c2nc(C)cc(C)n2)cc1	55	53	69	48				
Cc1cc(C)nc(-n2nc(C(F)(F)F)cc2-c2ccc(F)cc2)n1	59	58	67	29				
Cc1cc(C)nc(-n2nc(C(F)(F)F)cc2-c2ccc(Cl)cc2)n1	64	63	76	55				
COc1ccc2c(c1)c(CC(=O)O)c(C)n2C(=O)c1ccc(Cl)cc1 [INDOMETHACIN]					69	75	74	78

Reference: ChEMBL document CHEMBL3085772, “Synthesis, biological evaluation and molecular modeling study of 5-trifluoromethyl-Δ²-pyrazoline and isomeric 5/3-trifluoromethylpyrazole derivatives as anti-inflammatory agents” (2013)
